# Assay results as given in ChEMBL document CHEMBL1124553, “Brain-specific chemical delivery systems for beta-lactam antibiotics. In vitro and in vivo studies of some dihydropyridine and dihydroisoquinoline derivatives of benzylpenicillin in rats” (J Med Chem, 1989).
# Columns and labels:
# Rattus norvegicus [1] = test: Concentration of compound in rat kidney after intravenous injection of 20 mg/kg benzyl-penicillin after 1 min; format: functional, organism-based; design: dose 20 mg/kg
# How it was run: (§1)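 Male Sprague-Dawley rats (200-250 g), conscious, received 60 µmol/kg (equimolar to 20 mg/kg benzylpenicillin) by tail-vein injection. Benzylpenicillin K was given in water/ethanol/propylene glycol, and the delivery systems in ethanol:propylene glycol 7:3, at 20 mg/mL. Rats were decapitated at set times (4-6 per point), with trunk blood heparinized and brain, kidney, liver and lung frozen. Benzylpenicillin was measured by disk microbioassay (Bacillus subtilis ATCC 6633) after >5-volume sterile-water dilution or homogenization, against matrix calibration curves; assay limit 0.05 µg/mL.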
# Rattus norvegicus [2] = test: Concentration of compound in rat kidney after intravenous injection of 20 mg/kg benzyl-penicillin after 20 min; format: functional, organism-based; design: dose 20 mg/kg; how it was run: as §1
# Rattus norvegicus [3] = test: Concentration of compound in rat kidney after intravenous injection of 20 mg/kg benzyl-penicillin after 3 min; format: functional, organism-based; design: dose 20 mg/kg; how it was run: as §1
# Rattus norvegicus [4] = test: Concentration of compound in rat kidney after intravenous injection of 20 mg/kg benzyl-penicillin after 40 min; format: functional, organism-based; design: dose 20 mg/kg; how it was run: as §1
# Rattus norvegicus [5] = test: Concentration of compound in rat kidney after intravenous injection of 20 mg/kg benzyl-penicillin after 5 min; format: functional, organism-based; design: dose 20 mg/kg; how it was run: as §1
# Rattus norvegicus [6] = test: Concentration of compound in rat kidney after intravenous injection of 20 mg/kg benzyl-penicillin after 60 min; format: functional, organism-based; design: dose 20 mg/kg; how it was run: as §1
# Rattus norvegicus [7] = test: Concentration of compound in rat kidney after intravenous injection of 20 mg/kg benzyl-penicillin after 10 min; format: functional, organism-based; design: dose 20 mg/kg; how it was run: as §1
# Rattus norvegicus [8] = test: Concentration of compound in rat liver after intravenous injection of 20 mg/kg benzyl-penicillin after 1 min; format: functional, organism-based; design: dose 20 mg/kg; how it was run: as §1
# Rattus norvegicus [9] = test: Concentration of compound in rat liver after intravenous injection of 20 mg/kg benzyl-penicillin after 10 min; format: functional, organism-based; design: dose 20 mg/kg; how it was run: as §1
# Rattus norvegicus [10] = test: Concentration of compound in rat liver after intravenous injection of 20 mg/kg benzyl-penicillin after 20 min; format: functional, organism-based; design: dose 20 mg/kg; how it was run: as §1
# Rattus norvegicus [11] = test: Concentration of compound in rat liver after intravenous injection of 20 mg/kg benzyl-penicillin after 3 min; format: functional, organism-based; design: dose 20 mg/kg; how it was run: as §1
# Rattus norvegicus [12] = test: Concentration of compound in rat liver after intravenous injection of 20 mg/kg benzyl-penicillin after 40 min; format: functional, organism-based; design: dose 20 mg/kg; how it was run: as §1
# Rattus norvegicus [13] = test: Concentration of compound in rat liver after intravenous injection of 20 mg/kg benzyl-penicillin after 5 min; format: functional, organism-based; design: dose 20 mg/kg; how it was run: as §1
# Rattus norvegicus [14] = test: Concentration of compound in rat blood after intravenous injection of 20 mg/kg benzyl-penicillin after 1 min; format: functional, organism-based; design: dose 20 mg/kg; how it was run: as §1
# Rattus norvegicus [15] = test: Concentration of compound in rat blood after intravenous injection of 20 mg/kg benzyl-penicillin after 10 min; format: functional, organism-based; design: dose 20 mg/kg; how it was run: as §1
# Rattus norvegicus [16] = test: Concentration of compound in rat blood after intravenous injection of 20 mg/kg benzyl-penicillin after 20 min; format: functional, organism-based; design: dose 20 mg/kg; how it was run: as §1
# Rattus norvegicus [17] = test: Concentration of compound in rat blood after intravenous injection of 20 mg/kg benzyl-penicillin after 3 min; format: functional, organism-based; design: dose 20 mg/kg; how it was run: as §1
# Rattus norvegicus [18] = test: Concentration of compound in rat blood after intravenous injection of 20 mg/kg benzyl-penicillin after 40 min; format: functional, organism-based; design: dose 20 mg/kg; how it was run: as §1
# Rattus norvegicus [19] = test: Concentration of compound in rat blood after intravenous injection of 20 mg/kg benzyl-penicillin after 5 min; format: functional, organism-based; design: dose 20 mg/kg; how it was run: as §1
# Rattus norvegicus [20] = test: Concentration of compound in rat blood after intravenous injection of 20 mg/kg benzyl-penicillin after 60 min; format: functional, organism-based; design: dose 20 mg/kg; how it was run: as §1
# Rattus norvegicus [21] = test: Concentration of compound in rat brain after intravenous injection of 20 mg/kg benzyl-penicillin after 1 min; format: functional, organism-based; design: dose 20 mg/kg; how it was run: as §1
# Rattus norvegicus [22] = test: Concentration of compound in rat brain after intravenous injection of 20 mg/kg benzyl-penicillin after 10 min; format: functional, organism-based; design: dose 20 mg/kg; how it was run: as §1
# Rattus norvegicus [23] = test: Concentration of compound in rat brain after intravenous injection of 20 mg/kg benzyl-penicillin after 3 min; format: functional, organism-based; design: dose 20 mg/kg; how it was run: as §1
# Rattus norvegicus [24] = test: Concentration of compound in rat brain after intravenous injection of 20 mg/kg benzyl-penicillin after 5 min; format: functional, organism-based; design: dose 20 mg/kg; how it was run: as §1
# Rattus norvegicus [25] = test: Concentration of compound in rat liver after intravenous injection of 20 mg/kg benzyl-penicillin after 60 min; format: functional, organism-based; design: dose 20 mg/kg; how it was run: as §1
# Rattus norvegicus [26] = test: Concentration of compound in rat lung after intravenous injection of 20 mg/kg benzyl-penicillin after 1 min; format: functional, organism-based; design: dose 20 mg/kg; how it was run: as §1
# Rattus norvegicus [27] = test: Concentration of compound in rat lung after intravenous injection of 20 mg/kg benzyl-penicillin after 10 min; format: functional, organism-based; design: dose 20 mg/kg; how it was run: as §1
# Rattus norvegicus [28] = test: Concentration of compound in rat lung after intravenous injection of 20 mg/kg benzyl-penicillin after 20 min; format: functional, organism-based; design: dose 20 mg/kg; how it was run: as §1
# Rattus norvegicus [29] = test: Concentration of compound in rat lung after intravenous injection of 20 mg/kg benzyl-penicillin after 3 min; format: functional, organism-based; design: dose 20 mg/kg; how it was run: as §1
# Rattus norvegicus [30] = test: Concentration of compound in rat lung after intravenous injection of 20 mg/kg benzyl-penicillin after 40 min; format: functional, organism-based; design: dose 20 mg/kg; how it was run: as §1
# Rattus norvegicus [31] = test: Concentration of compound in rat lung after intravenous injection of 20 mg/kg benzyl-penicillin after 5 min; format: functional, organism-based; design: dose 20 mg/kg; how it was run: as §1
# Rattus norvegicus [32] = test: Concentration of compound in rat lung after intravenous injection of 20 mg/kg benzyl-penicillin after 60 min; format: functional, organism-based; design: dose 20 mg/kg; how it was run: as §1
# [33] = Half-life for disappearance of compound from dog whole blood; format: ADME, organism-based, Canis lupus familiaris
# How it was run: (§2)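 Freshly collected whole blood, or 10% w/v brain homogenate in pH 7.4 phosphate buffer (ionic strength 0.15), was prewarmed to 37 °C. Compound was spiked from an 8 mM DMSO stock to 40 µM final. Timed samples were quenched in 8% DMSO/acetonitrile, centrifuged, filtered and analyzed by reversed-phase C8 HPLC with UV detection. K came from linear regression of log peak height versus time, with t1/2 derived from it. Values are mean ± SE of three determinations in different animal samples.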
# [34] = Half-life for disappearance of compound from human whole blood; format: ADME, organism-based; how it was run: as §2
# [35] = Half-life for disappearance of compound from rabbit 10% brain homogenate; format: ADME, Oryctolagus cuniculus; how it was run: as §2
# [36] = Half-life for disappearance of compound from rabbit whole blood; format: ADME, organism-based, Oryctolagus cuniculus; how it was run: as §2
# [37] = Half-life for disappearance of compound from rat 10% brain homogenate; format: ADME; how it was run: as §2
# [38] = Half-life for disappearance of compound from rat whole blood; format: ADME, organism-based; how it was run: as §2
# Canis familiaris = organism: Canis familiaris; test: Pseudo first-order rate constant (K) for disappearance of compound from dog whole blood; format: ADME, organism-based, Canis lupus familiaris; how it was run: as §2
# Homo sapiens = organism: Homo sapiens; test: Pseudo first-order rate constant (K) for disappearance of compound from human whole blood; format: ADME, organism-based; how it was run: as §2
# Oryctolagus cuniculus [39] = organism: Oryctolagus cuniculus; test: Pseudo first-order rate constant (K) for disappearance of compound from rabbit 10% brain homogenate; format: ADME
# How it was run: (§3)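 Freshly collected whole blood (rat trunk blood; rabbit) or 10% w/v brain homogenate made in pH 7.4 phosphate buffer (μ = 0.15), prewarmed to 37 °C. Compound added from 8 mM DMSO stock to a final 40 μM. Timed 0.3 mL samples were quenched in 8% DMSO/acetonitrile, centrifuged, filtered and analysed by reversed-phase C8 HPLC-UV. K came from linear regression of log peak height versus time; n=3 animal samples.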
# Oryctolagus cuniculus [40] = organism: Oryctolagus cuniculus; test: Pseudo first-order rate constant (K) for disappearance of compound from rabbit whole blood; format: ADME, organism-based; how it was run: as §3
# Rattus norvegicus [41] = organism: Rattus norvegicus; test: Pseudo first-order rate constant (K) for disappearance of compound from rat 10% brain homogenate; format: ADME; how it was run: as §3
# [42] = Pseudo first-order rate constant (K) for disappearance of compound from rat whole blood; format: ADME, tissue-based; how it was run: as §3
compound,measurement,setting,value
CC1(C)S[C@@H]2[C@H](NC(=O)Cc3ccccc3)C(=O)N2[C@H]1C(=O)O,Concentration,Rattus norvegicus [1],33.6 µg/mL
same,Concentration,Rattus norvegicus [2],20.8 µg/mL
same,Concentration,Rattus norvegicus [3],120 µg/mL
same,Concentration,Rattus norvegicus [4],6.2 µg/mL
same,Concentration,Rattus norvegicus [5],88.5 µg/mL
same,Concentration,Rattus norvegicus [6],1.1 µg/mL
same,Concentration,Rattus norvegicus [7],27.6 µg/mL
same,Concentration,Rattus norvegicus [8],15.1 µg/mL
same,Concentration,Rattus norvegicus [9],17.7 µg/mL
same,Concentration,Rattus norvegicus [10],7.5 µg/mL
same,Concentration,Rattus norvegicus [11],38.9 µg/mL
same,Concentration,Rattus norvegicus [12],2.9 µg/mL
same,Concentration,Rattus norvegicus [13],30.7 µg/mL
same,Concentration,Rattus norvegicus [14],64.6 µg/mL
same,Concentration,Rattus norvegicus [15],8.5 µg/mL
same,Concentration,Rattus norvegicus [16],2.8 µg/mL
same,Concentration,Rattus norvegicus [17],25.2 µg/mL
same,Concentration,Rattus norvegicus [18],1.3 µg/mL
same,Concentration,Rattus norvegicus [19],22.8 µg/mL
same,Concentration,Rattus norvegicus [20],0.4 µg/mL
same,Concentration,Rattus norvegicus [21],2.7 µg/mL
same,Concentration,Rattus norvegicus [22],0.3 µg/mL
same,Concentration,Rattus norvegicus [23],1.3 µg/mL
same,Concentration,Rattus norvegicus [24],0.9 µg/mL
same,Concentration,Rattus norvegicus [25],0.7 µg/mL
same,Concentration,Rattus norvegicus [26],52.5 µg/mL
same,Concentration,Rattus norvegicus [27],9.5 µg/mL
same,Concentration,Rattus norvegicus [28],2.3 µg/mL
same,Concentration,Rattus norvegicus [29],30.3 µg/mL
same,Concentration,Rattus norvegicus [30],1.4 µg/mL
same,Concentration,Rattus norvegicus [31],22.4 µg/mL
same,Concentration,Rattus norvegicus [32],0.7 µg/mL
C[n+]1cccc(C(=O)NCCOC(=O)C2N3C(=O)C(NC(=O)Cc4ccccc4)C3SC2(C)C)c1.[I-] (centres undefined),half-life,[33],14.5 min
same,half-life,[34],9.1 min
same,half-life,[35],23.4 min
same,half-life,[36],3 min
same,half-life,[37],92.1 min
same,half-life,[38],1.9 min
same,K,Canis familiaris,0.048 min⁻¹
same,K,Homo sapiens,0.078 min⁻¹
same,K,Oryctolagus cuniculus [39],0.03 min⁻¹
same,K,Oryctolagus cuniculus [40],0.23 min⁻¹
same,K,Rattus norvegicus [41],0.008 min⁻¹
same,K,[42],0.362 min⁻¹
